From the M2OR odorant receptor database

Columns and labels:
Conditions in all cases: stereoisomer not certain
UniProt Q8VGC6 = molecular target: T1, UniProt Q8VGC6
T1 sequence (whole entry): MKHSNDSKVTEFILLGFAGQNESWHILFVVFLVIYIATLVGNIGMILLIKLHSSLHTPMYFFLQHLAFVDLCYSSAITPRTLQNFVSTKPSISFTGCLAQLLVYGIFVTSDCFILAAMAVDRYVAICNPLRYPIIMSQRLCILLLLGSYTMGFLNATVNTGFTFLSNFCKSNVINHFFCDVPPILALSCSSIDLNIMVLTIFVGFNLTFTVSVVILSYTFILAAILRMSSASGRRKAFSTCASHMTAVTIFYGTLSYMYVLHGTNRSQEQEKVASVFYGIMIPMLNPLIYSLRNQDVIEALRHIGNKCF
Method in brief: (§1)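 Each entry records the cell line, G-protein, co-transfected protein and tags used. Methods varied with the source, often transient luciferase assays in mammalian cell lines. A receptor–molecule pair is called responsive (active) if the original authors judged its signal statistically different from baseline and non-responsive (inactive) otherwise.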

UniProt Q8VGJ3 = molecular target: T2, UniProt Q8VGJ3
T2 sequence (whole entry): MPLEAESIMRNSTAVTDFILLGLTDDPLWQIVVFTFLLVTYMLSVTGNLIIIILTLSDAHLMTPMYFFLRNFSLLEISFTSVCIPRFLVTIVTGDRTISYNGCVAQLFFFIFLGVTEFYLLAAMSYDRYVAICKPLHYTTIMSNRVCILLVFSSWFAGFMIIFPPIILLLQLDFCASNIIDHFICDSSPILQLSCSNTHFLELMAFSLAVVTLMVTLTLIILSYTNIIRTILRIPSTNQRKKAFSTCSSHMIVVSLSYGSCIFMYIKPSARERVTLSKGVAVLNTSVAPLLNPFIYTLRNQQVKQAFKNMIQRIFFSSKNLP
Method in brief: as §1

UniProt Q8VGL0 = molecular target: T3, UniProt Q8VGL0
T3 sequence (whole entry): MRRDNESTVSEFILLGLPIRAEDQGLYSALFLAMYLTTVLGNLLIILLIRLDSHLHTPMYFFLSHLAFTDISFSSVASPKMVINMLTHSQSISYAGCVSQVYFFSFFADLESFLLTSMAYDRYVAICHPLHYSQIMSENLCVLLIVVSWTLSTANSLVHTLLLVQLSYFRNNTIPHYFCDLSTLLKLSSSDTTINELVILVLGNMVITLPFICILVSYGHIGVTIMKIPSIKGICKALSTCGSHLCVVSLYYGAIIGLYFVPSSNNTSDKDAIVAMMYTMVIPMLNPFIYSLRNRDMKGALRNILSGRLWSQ
Method in brief: as §1

UniProt Q8VGU3 = molecular target: T4, UniProt Q8VGU3
T4 sequence (whole entry): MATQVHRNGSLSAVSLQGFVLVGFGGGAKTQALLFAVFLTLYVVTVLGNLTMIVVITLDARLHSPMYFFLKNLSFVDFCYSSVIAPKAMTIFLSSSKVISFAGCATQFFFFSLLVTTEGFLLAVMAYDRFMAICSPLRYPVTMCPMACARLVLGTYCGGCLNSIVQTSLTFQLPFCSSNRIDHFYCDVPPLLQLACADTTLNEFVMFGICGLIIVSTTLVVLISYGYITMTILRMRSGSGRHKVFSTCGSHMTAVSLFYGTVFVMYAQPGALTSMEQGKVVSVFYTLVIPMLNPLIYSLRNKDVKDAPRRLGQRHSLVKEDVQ
Method in brief: as §1

UniProt Q8VGV7 = molecular target: T5, UniProt Q8VGV7
T5 sequence (whole entry): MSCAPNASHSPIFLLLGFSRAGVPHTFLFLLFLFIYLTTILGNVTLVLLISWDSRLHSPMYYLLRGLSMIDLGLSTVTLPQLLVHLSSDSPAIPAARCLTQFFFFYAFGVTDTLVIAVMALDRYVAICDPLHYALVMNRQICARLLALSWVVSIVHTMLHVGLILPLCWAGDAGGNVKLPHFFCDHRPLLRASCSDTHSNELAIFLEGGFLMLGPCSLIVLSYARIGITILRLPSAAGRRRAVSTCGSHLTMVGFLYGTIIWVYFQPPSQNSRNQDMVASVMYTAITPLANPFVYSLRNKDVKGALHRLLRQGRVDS
Method in brief: as §1

UniProt Q8VGW5 = molecular target: T6, UniProt Q8VGW5
T6 sequence (whole entry): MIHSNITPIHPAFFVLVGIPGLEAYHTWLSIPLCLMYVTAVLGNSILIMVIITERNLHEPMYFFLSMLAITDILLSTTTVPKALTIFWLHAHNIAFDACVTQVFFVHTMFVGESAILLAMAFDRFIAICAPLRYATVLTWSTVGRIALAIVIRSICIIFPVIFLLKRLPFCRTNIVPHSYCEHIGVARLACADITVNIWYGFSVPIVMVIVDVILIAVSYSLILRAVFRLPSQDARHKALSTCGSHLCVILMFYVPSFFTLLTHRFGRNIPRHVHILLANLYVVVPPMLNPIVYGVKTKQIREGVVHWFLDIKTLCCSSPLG
Method in brief: as §1

UniProt Q8VGX3 = molecular target: T7, UniProt Q8VGX3
T7 sequence (whole entry): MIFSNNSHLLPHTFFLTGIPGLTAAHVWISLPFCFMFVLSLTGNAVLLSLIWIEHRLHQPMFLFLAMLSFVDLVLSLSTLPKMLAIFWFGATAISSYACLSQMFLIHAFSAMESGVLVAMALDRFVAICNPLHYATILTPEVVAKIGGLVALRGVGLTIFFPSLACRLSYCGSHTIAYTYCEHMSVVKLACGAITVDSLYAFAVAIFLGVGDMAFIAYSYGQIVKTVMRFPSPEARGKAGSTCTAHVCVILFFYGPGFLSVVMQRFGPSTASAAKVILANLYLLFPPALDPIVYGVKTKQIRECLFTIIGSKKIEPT
Method in brief: as §1

UniProt Q8VGX5 = molecular target: T8, UniProt Q8VGX5
T8 sequence (whole entry): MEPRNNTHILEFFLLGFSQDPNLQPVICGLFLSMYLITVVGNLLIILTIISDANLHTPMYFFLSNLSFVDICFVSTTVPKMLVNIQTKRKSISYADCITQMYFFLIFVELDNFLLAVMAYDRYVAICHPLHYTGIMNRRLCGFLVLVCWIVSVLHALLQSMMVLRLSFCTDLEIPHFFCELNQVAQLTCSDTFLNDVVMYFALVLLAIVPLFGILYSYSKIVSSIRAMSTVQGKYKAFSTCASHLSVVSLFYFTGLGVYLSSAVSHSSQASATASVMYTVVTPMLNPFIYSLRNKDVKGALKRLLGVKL
Method in brief: as §1

Measured: odorant receptor agonist call

O=C([O-])CCCCCCCC(=O)[O-].[H+].[H+]
inactive: all assays above

Cc1ccc(C(C)C)cc1
not listed: UniProt Q8VGW5
inactive: all other assays above

CCCCC=O
active: UniProt Q8VGW5
inactive: all other assays above
